Compound activity from PubChem BioAssay.
KCNQ1 pot – potentiators or activators of KCNQ1 channel, primary screen, cell-based, thallium flux, high-throughput; Potassium voltage-gated channel subfamily KQT member 1 (Homo sapiens), P51787; CHO-K1 KCNQ1, thallium flux FluxOR fluorescence; hits give high values; B-score at 10 µM; 310,000 tested, 0.35% active; AID 2648, 2010;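 active = fluorescence ratio B-score, a plate-corrected score, at least three library SD, with initial intensity B-score within 5 SD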
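Schedule – 37 °C overnight plating, 90-min dark dye load, 20-min compound pretreatment · System – stable KCNQ1 CHO-K1 line · Probe or stimulus – thallium- and potassium-containing depolarizing buffer · Measured by – kinetic FluxOR fluorescence, 10 s baseline plus 110 s post-stimulus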
KCNK3 inh – human KCNK3 channel inhibitors, primary screen, CHO cells, FluxOR thallium flux, B-score. AID 602410, 2012. B-score at 10 µM. 340,000 tested, 0.84% active. FluxOR fluorescence; hits give low values. Potassium channel subfamily K member 3 (Homo sapiens), O14649;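 active = B-score under library mean minus 4 SD, starting fluorescence ratio at most library mean plus 5 SD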;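 note: more negative B-score means stronger inhibition of thallium flux through KCNK3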
KCNQ1 inh – inhibitors of human KCNQ1 channel, primary screen, cell-based, thallium flux, high-throughput | CHO-K1 KCNQ1, FluxOR thallium flux fluorescence; hits give high values | B-score at 10 µM | 310,000 tested, 1.3% active;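 active = compounds whose thallium flux B-score, printed positive for inhibition, exceeds three library SD while starting fluorescence stays within three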;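 note: channel opened by potassium depolarization with thallium stimulus after 20 min compound exposure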
hERG rescue – hERG rescue from dofetilide block, primary screen, cell-based, CHO-hERG, FluxOR thallium flux, dofetilide IC70 | 310,000 tested, 0.51% active | activation (rescue from dofetilide block), less the hit threshold, % at 10 µM | dofetilide IC70 present | AID 1511, 2009 | Voltage-gated inwardly rectifying potassium channel KCNH2 (Homo sapiens), Q12809;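 active = activation above the mean of controls blocked by dofetilide plus 5 SD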;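 note: thallium influx through hERG after potassium depolarization seen as dye fluorescence rise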
Kir21 block – inhibitors of mouse Kir2.1 inward-rectifier potassium channel; 310,000 tested, 0.85% active; B-score at 10 µM; AID 1672, 2009; HEK293-Kir2.1, FluxOR thallium flux fluorescence; hits give low values; Inward rectifier potassium channel 2 (Mus musculus), P35561;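 active = fluorescence ratio B-score at or below minus 3 SD of library scores, with starting-brightness B-score within 2 SD, cut at about -4.2 in these data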;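 note: channel flux triggered by added potassium and thallium sulfate stimulus; B-score of peak minus minimum fluorescence over baseline after thallium stimulus; more negative B-score means stronger Kir2.1 block with less thallium influx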
KCNK9 block – KCNK9 potassium channel inhibitors, primary screen, HEK293 cells, thallium flux; Potassium channel subfamily K member 9 (Homo sapiens), Q9NPC2; FluxOR thallium flux fluorescence; hits give low values; B-score at 10 µM; 310,000 tested, 1.2% active;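 active = ratio B-score over 3 SD below the library mean, with starting fluorescence within 5 SD of its mean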;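 note: negative B-score means less thallium flux so channel inhibition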
KCNK9 inh conf – KCNK9 potassium channel inhibitors, confirmation, HEK293 cells, thallium flux, duplicate; shares compounds with KCNK9 block; 4,900 tested, 43% active; FluxOR thallium flux fluorescence; inhibition, % at 10 µM;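 active = thallium signal inhibited by more than 5 SD of the compound-free buffer control wells, on both duplicate plates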
Kir2-1 spec – mouse Kir2.1 channel inhibition, confirmation, selectivity assay for KCNK9 modulator project, cell-based, HEK293, thallium flux | shares compounds with KCNK9 block | inhibition, % at 10 µM | AID 492993, 2010 | 4,900 tested, 4% active | Kir2.1 cells, FluxOR thallium flux fluorescence;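 active = thallium signal drop more than 5 SD beyond the mean of the no-compound control wells, seen in both duplicate plates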;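 note: signal is fluorescence rise after thallium addition divided by baseline fluorescence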
HEK293 Tl ctr – thallium flux in non-induced HEK293 cells, confirmation, counter-screen for KCNK9 inhibitor project, cell-based, second counter screen, non-induced KCNK9-HEK293; shares compounds with KCNK9 block; FluxOR thallium flux; inhibition, % at 10 µM; 4,900 tested, 40% active; AID 492997, 2010;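 active = thallium signal drop beyond 5 SD of the untreated control mean, on both duplicate plates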
Numbers stand for hits; i = inactive; nt = not tested or not shown. Hits are enriched below; roughly 3.7% of the tested compounds scored in any of these assays.

SMILES	KCNQ1 pot	KCNK3 inh	KCNQ1 inh	hERG rescue	Kir21 block	KCNK9 block	KCNK9 inh conf	Kir2-1 spec	HEK293 Tl ctr
OC1(c2ccc(F)cc2)CCN(Cc2cccnc2)CC1	i	i	i	i	i	i	nt	nt	nt
COc1ccccc1C(=O)COC(=O)c1cccc(S(=O)(=O)N2CCCC2)c1	i	i	i	i	i	i	nt	nt	nt
N#C/C(=N\Nc1cccc(F)c1)C(=N)N1CCCCCC1	i	i	i	i	i	i	nt	nt	nt
Cc1ccc(C)n1-c1nccc(-c2ccco2)n1	i	i	i	i	i	i	nt	nt	nt
CCCC[n+]1c(C)sc2cc(OC)ccc21	i	i	i	i	i	i	nt	nt	nt
O=C(NCc1ccccn1)c1cccc(S(=O)(=O)Nc2ccccc2Cl)c1	nt	i	nt	nt	nt	nt	nt	nt	nt
CCOC(=O)c1c(C)[nH]c(N=Nc2cccc(OC)c2)c1C	i	i	i	i	i	-11.6	62.0%	i	i
N/C(=N\OC(=O)c1cccc(Cn2cc(C(F)(F)F)ccc2=O)c1)c1ccc(Cl)cc1	i	i	i	i	i	-12	46%	i	i
Cc1nc(C)n(CCNS(=O)(=O)c2ccc(C)c(C)c2)n1	i	i	i	i	i	i	nt	nt	nt
COc1ccc(S(=O)(=O)Cc2ccc(C(=O)N3CCN(c4cccc(C)c4)C(C)C3)o2)cc1 (stereo not given)	i	i	i	i	i	i	i	i	i
N=c1n(CC(=O)c2cccc([N+](=O)[O-])c2)c2ccccc2n1Cc1ccccc1	i	i	i	i	i	i	nt	nt	nt
CCCCC(=O)Nc1cccc(NC(=O)c2ccc(Br)o2)c1	i	i	i	i	i	-8.5	43%	i	i
Cc1ccc(NC(=O)C(Nc2cccc(C)c2)c2ccccc2)cc1 (stereo not given)	i	i	i	i	i	i	33%	i	32%
COc1ccccc1-n1c(SCC(=O)NC2CCS(=O)(=O)C2)nc2cc([N+](=O)[O-])ccc21 (stereo not given)	i	i	i	i	i	i	nt	nt	nt
COC(=O)NC(=S)Nc1ccc(Oc2ccc(Cl)cc2)c(Cl)c1	i	i	i	i	i	i	nt	nt	nt
COc1cc(COc2ccc3c(C)c(Cc4ccccc4)c(=O)oc3c2)cc(OC)c1OC	i	i	i	i	i	i	i	i	i
COc1ccccc1N1CCN(C(=O)c2sc3ncnc(N4CCN(c5ccccn5)CC4)c3c2C)CC1	i	i	i	i	i	i	nt	nt	nt
c1ccc(-c2csc(NC3CCCCC3)n2)cc1	i	i	i	i	i	i	i	i	i
Cc1ccc(C(=O)c2cc([N+](=O)[O-])ccc2N2CC(C)OC(C)C2)cc1 (stereo not given)	i	i	i	i	i	i	nt	nt	nt
COc1ccc(NC(=S)NCc2ccco2)cc1	i	i	i	i	i	i	nt	nt	nt
COc1ccc(N=Cc2nc(-c3ccccc3)oc2OC(=O)c2ccccc2)cc1	i	i	i	i	i	i	nt	nt	nt
CCCCN1CC[C@H]2C=CC[C@@H](C(=O)Nc3ccc(Cl)cc3Cl)[C@H]2C1=O	i	i	i	i	i	i	i	i	i
Cc1ccc(Cl)cc1N(Cc1ccc(C(=O)NCc2cccnc2)cc1)S(=O)(=O)c1ccccc1	i	i	i	i	i	-8.3	i	i	i
CN(C)c1ccc(C(=O)c2ccc(N(C)C)c3ccccc23)cc1	i	i	i	i	i	i	i	i	i
COc1ccc(-c2nc(-c3ccccc3)c(-c3cc([N+](=O)[O-])ccc3C)[nH]2)cc1OC	i	i	14	i	i	-12	54%	i	33%
SMILES	KCNQ1 pot	KCNK3 inh	KCNQ1 inh	hERG rescue	Kir21 block	KCNK9 block	KCNK9 inh conf	Kir2-1 spec	HEK293 Tl ctr
CC(C)(C)n1nnnc1C(c1cccnc1)N1CCN(C2CCCCC2)CC1 (stereo not given)	i	i	i	i	i	i	nt	nt	nt
Cc1ccccc1OCc1nc2ccccc2c(=O)n1/N=C/c1cccc([N+](=O)[O-])c1	i	i	i	i	i	-8.8	i	i	i
Cc1cc(C(=O)CSc2nnc(N)s2)c(C)n1Cc1cccs1	i	i	i	i	i	i	nt	nt	nt
O=c1ccc2c(o1)/C(=C/C=C(Cl)Cl)CCC2	i	i	i	i	i	-12	42%	i	36%
COc1ccc(NC(=O)CN2CCN(c3ccc(C)cc3C)CC2)cc1	i	i	i	i	i	i	i	i	i
O=C(NCCCN1CCOCC1)C1CCN(S(=O)(=O)c2cccc(C(F)(F)F)c2)CC1	nt	i	nt	nt	nt	nt	nt	nt	nt
CC1CCc2nn(CC(=O)NCCCN3CCCC3=O)cc2C1 (stereo not given)	i	i	i	i	i	i	nt	nt	nt
CCCn1c2ccccc2c2cnn(CC(=O)NCCCN3CCCCC3)c(=O)c21	i	i	i	i	i	i	nt	nt	nt
Cc1cccc(N=Nc2c(C)nn(-c3ccccc3)c2N)c1C	i	i	i	i	i	-9.3	34%	i	i
CCCn1nc(NC(=O)c2cccs2)c2cc3cc(OC)ccc3nc21	i	i	i	i	i	-10	i	i	i
CC(=O)c1cccc(NC(=O)c2ccc(N(Cc3ccccc3)S(C)(=O)=O)cc2)c1	i	i	i	i	i	i	nt	nt	nt
CCOC(=O)C1CCN(Cc2cc(=O)oc3c(C)c(C)ccc23)CC1	i	i	i	i	i	i	i	i	i
COc1ccc(N2C(=O)/C(=C\c3ccco3)N=C2SCC(=O)NC(C)(C)C)cc1Cl	i	i	i	i	i	-9.1	44%	i	33%
CCn1c(C)nc2cc(C(=O)NNC(=O)[C@@H](NC(=O)c3cc(OC)cc(OC)c3)C(C)C)ccc21	nt	i	nt	nt	nt	nt	nt	nt	nt
Cc1ccc2nc(NC(=S)NC(=O)c3ccco3)sc2c1	57	i	i	36	i	i	i	i	i
Cc1ccc(C(=O)COC(=O)c2ccccc2NC(=O)c2ccccc2)cc1[N+](=O)[O-]	i	i	i	i	i	-9	49%	i	36%
O=C(N/N=C/c1cn(-c2ccccc2)nc1-c1cccnc1)c1ccc(F)cc1	i	i	i	i	i	i	nt	nt	nt
